Measurements reported in ChEMBL document CHEMBL1770139, “Synthesis of 'clickable' acylhomoserine lactone quorum sensing probes: unanticipated effects on mammalian cell activation” (Bioorg Med Chem Lett, 2011).
Calls of active or inactive are those of the source. No cut-off for these calls is given here.

How the values were obtained:
[1] = test system: BMDM; assay: Induction of PARP cleavage in mouse BMDM cells at 50 uM after 90 mins by Western blot analysis; format: cell-based
In short: (§1)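 Primary bone marrow-derived macrophages exposed to alkynyl AHL analogue at 50 μM for 90 minutes. Cell extracts were probed by Western blot for p38 phosphorylation, eIF2α phosphorylation and PARP cleavage.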

[2] = target: MAP kinase p38 (Mus musculus) (UniProt P47811+O08911+Q9WUI1+Q9Z1B7); assay: Induction of phosphorylation of p38 in mouse BMDM cells at 50 uM after 90 mins by Western blot analysis; format: cell-based; in short: as §1
[3] = test system: Pseudomonas aeruginosa; assay: Induction of quorum sensing activity in lasI/rhlI-deleted Pseudomonas aeruginosa PAO-JP2 expressing plasmid pKD201 containing a LasI reporter coupled to the luxCDABE assessed as relative luminescence units normalized with respect to cell viability at 1 uM after 4 hrs by autoinducer activity assay
In short: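 Autoinducer assay in P. aeruginosa luminescence reporter strain PAO-JP2, a PAO1 lasI/rhlI double mutant carrying luxABCDE.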

[4] = target: Eukaryotic translation initiation factor 2 subunit 1 (Mus musculus) (UniProt Q6ZWX6); assay: Induction of phosphorylation of eIF2alpha in mouse BMDM cells at 50 uM after 90 mins by Western blot analysis; format: cell-based; in short: as §1
Eukaryotic translation initiation factor 2 subunit 1 (Mus musculus), sequence (Q6ZWX6 whole entry): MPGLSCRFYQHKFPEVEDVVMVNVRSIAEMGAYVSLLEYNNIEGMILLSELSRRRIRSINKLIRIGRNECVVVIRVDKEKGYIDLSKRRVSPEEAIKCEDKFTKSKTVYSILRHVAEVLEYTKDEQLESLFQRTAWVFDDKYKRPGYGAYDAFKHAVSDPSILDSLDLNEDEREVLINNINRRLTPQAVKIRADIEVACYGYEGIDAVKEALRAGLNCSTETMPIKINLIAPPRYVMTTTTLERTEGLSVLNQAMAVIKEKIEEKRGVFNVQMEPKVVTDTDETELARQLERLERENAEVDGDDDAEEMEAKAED

SMILES	Activity [1]	Activity [2]	Activity [3]	Activity [4]
C#CCCCCCCCCC(=O)CC(=O)N[C@H]1CCOC1=O	Active	Active	Active	Active
C#CCCCCC(=O)CC(=O)N[C@H]1CCOC1=O	inactive	inactive	inactive	inactive
[N-]=[N+]=NCCCCCCCCCC(=O)CC(=O)N[C@H]1CCOC1=O	Active	Active	inactive	Active
[N-]=[N+]=NCCCCCCCCCC(=O)CC(=O)N[C@@H]1CCOC1=O	inactive	inactive	inactive	inactive
CCCCCCCCCC(=O)CC(=O)N[C@H]1CCOC1=O	Active	Active	Active	Active
